In ChEMBL document CHEMBL4373700, “Synthesis and Structure-Activity Relationship Correlations of Gnidimacrin Derivatives as Potent HIV-1 Inhibitors and HIV Latency Reversing Agents” (J Med Chem, 2019):

What was measured:
[1] = Agonist activity at Protein kinase C in human MT4 cells infected with HIV-1 NL4-3 assessed as inhibition of viral replication measured on day 3 post-infection by Nano-Glo luciferase assay
MT4 = experiment: Cytotoxicity against human MT4 cells measured after 3 days by CytoTox-Glo assay; format: cell-based; details: mt4, 72 h
Outline: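 MT4 cells cultured with a range of compound concentrations for 3 days. Viability by CytoTox-Glo, run per the manufacturer's protocol. CC50 is the concentration causing a 50% drop in viability.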

[2] = Half-life in Sprague-Dawley rat plasma at 0.05 mM measured up to 24 hrs by LCMS analysis; format: ADME, cell-free; details: 50 µM
Outline: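 Sprague Dawley rat plasma (sodium heparin) prewarmed 10 min at 37 °C. Compound added from 5 mM DMSO stock to a final 0.05 mM. Samples taken at 0, 0.5, 1, 2, 4, 6, 10 and 24 h, deproteinized with 2 volumes MeOH, centrifuged and filtered. Analysis by LCMS (C18, isocratic, ESI). Mean of three independent experiments.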

Protein kinase C (PKC) = experiment: Agonist activity at Protein kinase C in human U1 cells infected with HIV-1 NL4-3 assessed as induction of HIV-1 p24 production after 72 hrs by ELISA; format: cell-based
Outline: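 Latency model: U1 cells (2 × 10^5 cells/mL) incubated with a range of compound concentrations at 37 °C for 72 h. p24 in the supernatant measured by ELISA. EC50 is the concentration giving 50% of maximal p24 induction, from nonlinear regression.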

SMILES | IC50 [1] | CC50 (MT4) | t1/2 [2] | EC50 (Protein kinase C (PKC))
C=C(C)[C@]12C[C@@H](COC(=O)c3ccccc3)[C@@]34OC5(O[C@@H]1[C@@H]3[C@@H]1O[C@]1(COC(=O)/C=C/c1ccc(OC)cc1)[C@@H](O)[C@@]1(O)[C@H]4[C@H]([C@H](C)[C@@H]1OC(=O)c1ccccc1)[C@H](C)CCCCCC[C@H]5O)O2 | > 1 nM | > 1 nM | – | –
C=C(C)[C@]12C[C@@H](COC(=O)c3ccccc3)[C@@]34OC5(O[C@@H]1[C@@H]3[C@@H]1O[C@]1(CO)[C@@H](O)[C@@]1(O)[C@H]4[C@H]([C@H](C)[C@@H]1OC(=O)c1ccccc1)[C@H](C)CCCCCC[C@H]5OC(=O)/C(C)=C/C)O2 | > 1 nM | > 1 nM | – | –
C=C(C)[C@]12C[C@@H](COC(=O)c3ccccc3)[C@@]34OC5(O[C@@H]1[C@@H]3[C@@H]1O[C@]1(COC(=O)[C@@]13CC[C@@](C)(C(=O)O1)C3(C)C)[C@@H](O)[C@@]1(O)[C@H]4[C@H]([C@H](C)[C@@H]1OC(=O)c1ccccc1)[C@H](C)CCCCCC[C@H]5O)O2 | > 1 nM | > 1 nM | – | –
C=C(C)[C@]12C[C@@H](COC(=O)c3ccccc3)[C@@]34OC5(O[C@@H]1[C@@H]3[C@@H]1O[C@]1(CO)[C@@H](O)[C@@]1(O)[C@H]4[C@H]([C@H](C)[C@@H]1OC(=O)c1ccc3ccccc3c1)[C@H](C)CCCCCC[C@H]5O)O2 | 0.15 nM | > 1 nM | 26.17 h | –
CC(C)[C@]12C[C@@H](COC(=O)c3ccccc3)[C@@]34OC5(O[C@@H]1[C@@H]3[C@@H]1O[C@]1(CO)[C@@H](O)[C@@]1(O)[C@H]4[C@H]([C@H](C)[C@@H]1OC(=O)c1ccccc1)[C@H](C)CCCCCC[C@H]5O)O2 | 0.18 nM | > 1 nM | – | –
C=C(C)[C@]12C[C@@H](CO)[C@@]34OC5(O[C@@H]1[C@@H]3[C@@H]1O[C@]1(CO)[C@@H](O)[C@@]1(O)[C@H]4[C@H]([C@H](C)[C@@H]1O)[C@H](C)CCCCCC[C@H]5O)O2 | > 1 nM | > 1 nM | – | –
C=C(C)[C@]12C[C@@H](COC(=O)c3ccccc3)[C@@]34OC5(O[C@@H]1[C@@H]3[C@@H]1O[C@]1(CO)[C@@H](O)[C@@]1(O)[C@H]4[C@H]([C@H](C)[C@@H]1OC(=O)c1ccc(OC)cc1)[C@H](C)CCCCCC[C@H]5O)O2 | 0.17 nM | > 1 nM | – | –
C=C(C)[C@]12C[C@@H](COC(=O)c3ccccc3)[C@@]34OC5(O[C@@H]1[C@@H]3[C@@H]1O[C@]1(CO)[C@@H](OC(C)=O)[C@@]1(O)[C@H]4[C@H]([C@H](C)[C@@H]1OC(=O)c1ccccc1)[C@H](C)CCCCCC[C@H]5O)O2 | > 1 nM | > 1 nM | – | –
C=C(C)[C@]12C[C@@H](COC(=O)c3ccccc3)[C@@]34OC5(O[C@@H]1[C@@H]3[C@@H]1O[C@]1(CO)[C@@H](O)[C@@]1(O)[C@H]4[C@H]([C@H](C)[C@@H]1OC(=O)c1ccccc1)[C@H](C)CCCCCC[C@H]5OC(=O)/C=C/c1ccccc1)O2 | > 1 nM | > 1 nM | – | –
C=C(C)[C@]12C[C@@H](COC(=O)c3ccccc3)[C@@]34OC5(O[C@@H]1[C@@H]3[C@@H]1O[C@]1(COC(=O)c1ccccc1)[C@@H](O)[C@@]1(O)[C@H]4[C@H]([C@H](C)[C@@H]1OC(=O)c1ccccc1)[C@H](C)CCCCCC[C@H]5OC(=O)c1ccccc1)O2 | > 1 nM | > 1 nM | – | –
C=C(C)[C@]12C[C@@H](COC(=O)c3ccccc3)[C@@]34OC5(O[C@@H]1[C@@H]3[C@@H]1O[C@]1(COC(C)=O)[C@@H](OC(C)=O)[C@@]1(O)[C@H]4[C@H]([C@H](C)[C@@H]1OC(=O)c1ccccc1)[C@H](C)CCCCCC[C@H]5OC(C)=O)O2 | > 1 nM | > 1 nM | – | –
C=C(C)[C@]12C[C@@H](COC(=O)c3ccccc3)[C@@]34OC5(O[C@@H]1[C@@H]3[C@@H]1O[C@]1(COC(=O)C(C)(C)CC(=O)O)[C@@H](O)[C@@]1(O)[C@H]4[C@H]([C@H](C)[C@@H]1OC(=O)c1ccccc1)[C@H](C)CCCCCC[C@H]5O)O2 | > 1 nM | > 1 nM | – | –
C=C(C)[C@]12C[C@@H](COC(=O)c3ccccc3)[C@@]34OC5(O[C@@H]1[C@@H]3[C@@H]1O[C@]1(CO)[C@@H](O)[C@@]1(O)[C@H]4[C@H]([C@H](C)[C@@H]1OC(=O)c1ccc([N+](=O)[O-])cc1)[C@H](C)CCCCCC[C@H]5O)O2 | 0.22 nM | > 1 nM | – | –
C=C(C)[C@]12C[C@@H](COC(=O)c3ccccc3)[C@@]34OC5(O[C@@H]1[C@@H]3[C@@H]1O[C@]1(CO)[C@@H](O)[C@@]1(O)[C@H]4[C@H]([C@H](C)[C@@H]1O)[C@H](C)CCCCCC[C@H]5O)O2 | > 1 nM | > 1 nM | – | –
C=C(C)[C@]12C[C@@H](COC(=O)c3ccccc3)[C@@]34OC5(O[C@@H]1[C@@H]3[C@@H]1O[C@]1(CO)[C@@H](O)[C@@]1(O)[C@H]4[C@H]([C@H](C)[C@@H]1OC(=O)c1ccccc1)[C@H](C)CCCCCC[C@H]5OC(=O)c1ccc3ccccc3c1)O2 | > 1 nM | > 1 nM | – | –
C=C(C)[C@]12C[C@@H](COC(=O)c3ccccc3)[C@@]34OC5(O[C@@H]1[C@@H]3[C@@H]1O[C@]1(CO)[C@@H](O)[C@@]1(O)[C@H]4[C@H]([C@H](C)[C@@H]1OC(=O)c1ccccc1)[C@H](C)CCCCCC[C@H]5OC(C)=O)O2 | 0.09 nM | > 1 nM | – | –
C=C(C)[C@]12C[C@@H](COC(=O)c3ccccc3)[C@@]34OC5(O[C@@H]1[C@@H]3[C@@H]1O[C@]1(CO)[C@@H](O)[C@@]1(O)[C@H]4[C@H]([C@H](C)[C@@H]1OC(=O)c1ccccc1)[C@H](C)CCCCCC[C@H]5OC(=O)c1ccccc1)O2 | > 1 nM | > 1 nM | – | –
C=C(C)[C@]12C[C@@H](COC(=O)c3ccccc3)[C@@]34OC5(O[C@@H]1[C@@H]3[C@@H]1O[C@]1(CO)C(=O)[C@@]1(O)[C@H]4[C@H]([C@H](C)[C@@H]1OC(=O)c1ccccc1)[C@H](C)CCCCCC[C@H]5O)O2 | > 1 nM | > 1 nM | – | > 3.9 nM
C=C(C)[C@]12C[C@@H](COC(=O)c3ccccc3)[C@@]34OC5(O[C@@H]1[C@@H]3[C@@H]1O[C@]1(COC(=O)c1ccccc1)[C@@H](O)[C@@]1(O)[C@H]4[C@H]([C@H](C)[C@@H]1OC(=O)c1ccccc1)[C@H](C)CCCCCC[C@H]5O)O2 | > 1 nM | > 1 nM | – | –
C=C(C)[C@]12C[C@@H](COC(=O)c3ccccc3)[C@@]34OC5(O[C@@H]1[C@@H]3[C@@H]1O[C@]1(COC(=O)CC(C)(C)C(=O)O)[C@@H](O)[C@@]1(O)[C@H]4[C@H]([C@H](C)[C@@H]1OC(=O)c1ccccc1)[C@H](C)CCCCCC[C@H]5O)O2 | > 1 nM | > 1 nM | – | –
C=C(C)[C@]12C[C@@H](COC(=O)c3ccccc3)[C@@]34OC5(O[C@@H]1[C@@H]3[C@@H]1O[C@]1(COC(=O)C1(C)COC(C)(C)OC1)[C@@H](O)[C@@]1(O)[C@H]4[C@H]([C@H](C)[C@@H]1OC(=O)c1ccccc1)[C@H](C)CCCCCC[C@H]5O)O2 | > 1 nM | > 1 nM | – | –
C=C(C)[C@]12C[C@@H](COC(=O)c3ccccc3)[C@@]34OC5(O[C@@H]1[C@@H]3[C@@H]1O[C@]1(CO)[C@@H](O)[C@@]1(O)[C@H]4[C@H]([C@H](C)[C@@H]1OC(=O)/C=C/c1ccccc1)[C@H](C)CCCCCC[C@H]5O)O2 | > 1 nM | > 1 nM | – | –
C=C(C)[C@]12C[C@@H](COC(=O)c3ccccc3)[C@@]34OC5(O[C@@H]1[C@@H]3[C@@H]1O[C@]1(CO)[C@@H](OC(=O)c1ccccc1)[C@@]1(O)[C@H]4[C@H]([C@H](C)[C@@H]1OC(=O)c1ccccc1)[C@H](C)CCCCCC[C@H]5O)O2 | > 1 nM | > 1 nM | – | –
C=C(C)[C@]12C[C@@H](COC(=O)c3ccccc3)[C@@]34OC5(O[C@@H]1[C@@H]3[C@@H]1O[C@]1(COC(=O)CCC(=O)O)[C@@H](O)[C@@]1(O)[C@H]4[C@H]([C@H](C)[C@@H]1OC(=O)c1ccccc1)[C@H](C)CCCCCC[C@H]5O)O2 | > 1 nM | > 1 nM | – | –
C=C(C)[C@]12C[C@@H](COC(=O)c3ccccc3)[C@@]34OC5(O[C@@H]1[C@@H]3[C@@H]1O[C@]1(CO)[C@@H](O)[C@@]1(O)[C@H]4[C@H]([C@H](C)[C@@H]1OC(=O)c1ccccc1)[C@H](C)CCCCCC[C@H]5OC(=O)c1ccc(OC)cc1)O2 | > 1 nM | > 1 nM | – | –
C=C(C)[C@]12C[C@@H](COC(=O)c3ccccc3)[C@@]34OC5(O[C@@H]1[C@@H]3[C@@H]1O[C@]1(CO)[C@@H](O)[C@@]1(O)[C@H]4[C@H]([C@H](C)[C@@H]1OC(=O)c1ccccc1)[C@H](C)CCCCCC[C@H]5OC(=O)c1ccc([N+](=O)[O-])cc1)O2 | > 1 nM | > 1 nM | – | –
C=C(C)[C@]12C[C@@H](COC(=O)c3ccccc3)[C@@]34OC5(O[C@@H]1[C@@H]3[C@@H]1O[C@]1(COC(C)=O)[C@@H](O)[C@@]1(O)[C@H]4[C@H]([C@H](C)[C@@H]1OC(=O)c1ccccc1)[C@H](C)CCCCCC[C@H]5O)O2 | > 1 nM | > 1 nM | – | –
